From PubChem BioAssay
This is a sample that favours compounds with a hit; in the whole collection about 2.2% have one here.
VIM-2 inhibitor = VIM-2 metallo-beta-lactamase inhibitors, primary screen, biochemical, epi-absorbance readout, Pseudomonas aeruginosa enzyme; purified VIM-2, nitrocefin hydrolysis, epi-absorbance fluorescence; inhibition, % at 5.6 µM; 290,000 compounds, 0.89% hits;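 active means inhibition above the mean of all tested compounds plus 3 SD, cutoff set per screening run, cut at about 7.5% in these data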;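 further: red hydrolysis product quenches plate fluorescence so inhibitors raise well fluorescence; 0% = enzyme with DMSO and 100% = DMSO without enzyme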
PABP1 MLLE inh = inhibitors of PABP1 MLLE–PAM2 peptide binding, primary screen, biochemical, fluorescence polarization, FITC-PAM2, GST-MLLE | Polyadenylate-binding protein 1 (Homo sapiens), P11940 | inhibition, % at 20 µM | 360,000 compounds, 0.36% hits; in the data active means inhibition above about 35%, passing the limit was not always enough;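 further: plate controls were DMSO wells with GST-MLLE for no effect and wells lacking GST-MLLE protein for full effect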
Target sequence (P11940 whole entry, looked up): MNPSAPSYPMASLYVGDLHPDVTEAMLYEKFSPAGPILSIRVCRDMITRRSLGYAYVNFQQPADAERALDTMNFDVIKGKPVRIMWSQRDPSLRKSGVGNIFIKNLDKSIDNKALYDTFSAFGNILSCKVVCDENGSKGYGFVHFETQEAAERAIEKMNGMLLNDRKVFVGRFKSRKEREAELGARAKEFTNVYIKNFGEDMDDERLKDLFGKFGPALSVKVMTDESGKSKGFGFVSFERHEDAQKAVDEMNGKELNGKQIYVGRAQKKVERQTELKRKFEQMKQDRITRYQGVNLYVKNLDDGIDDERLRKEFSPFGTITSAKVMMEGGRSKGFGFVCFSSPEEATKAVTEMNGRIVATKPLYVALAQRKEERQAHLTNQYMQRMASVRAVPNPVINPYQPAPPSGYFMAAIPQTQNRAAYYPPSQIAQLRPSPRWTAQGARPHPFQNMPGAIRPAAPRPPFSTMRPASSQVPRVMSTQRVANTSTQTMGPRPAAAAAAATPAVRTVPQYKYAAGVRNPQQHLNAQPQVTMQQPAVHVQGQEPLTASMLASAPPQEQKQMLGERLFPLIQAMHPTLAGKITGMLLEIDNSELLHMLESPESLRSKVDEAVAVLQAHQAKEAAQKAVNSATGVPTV
PABP FP inh = PABP poly(A) RNA binding inhibitors, primary screen, biochemical, fluorescence polarization, uHTS | Polyadenylate-binding protein 1 (Homo sapiens), P11940 | calls only at 35 µM | 290,000 compounds, 1% hits | AID 2014, 2009;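 further: calls also rest on retests at 20 µM and on dose response follow-up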
eIF4H inh = human eIF4H binding inhibitors, primary screen, translation initiation inhibitor project, biochemical, uHTS, fluorescence polarization; AID 2012, 2009; 290,000 compounds, 0.94% hits; eIF4H fluorescence polarization binding assay; Eukaryotic translation initiation factor 4H (Homo sapiens), Q15056; inhibition, % at 35 µM;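 further: calls also rest on retests at 20 µM and on dose response follow-up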
IMP-1 inh-1 = IMP-1 metallo-beta-lactamase inhibitors, primary screen, biochemical, epi-absorbance readout, Pseudomonas aeruginosa enzyme | purified IMP-1, nitrocefin hydrolysis, epi-absorbance fluorescence | inhibition, % at 5.6 µM | 290,000 compounds, 0.45% hits;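 active means inhibition above the mean plus 3 SD of all compounds in the same screening run, cut at about 4.5% in these data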;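 further: 0% = IMP-1 with DMSO and 100% = DMSO wells lacking enzyme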
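assay system = purified recombinant IMP-1 metallo-beta-lactamase enzyme | schedule = 15 min preincubation plus 25 min reaction at 25 °C | signal = Epi-absorbance fluorescence, 480 nm excitation, 530 nm emission | read-out basis = percent inhibition from optical density relative to buffer-blank wells | controls = IMP-1 with DMSO as 0%, enzyme-free DMSO as 100%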
IMP-1 inh-2 = IMP-1 metallo-beta-lactamase inhibitors, confirmation, selectivity assay for selective VIM-2 inhibitor project, biochemical, epi-absorbance readout, triplicate. shares compounds with VIM-2 inhibitor. purified IMP-1, nitrocefin hydrolysis, epi-absorbance fluorescence. inhibition, % at 5.6 µM. 1,300 tested, under 10 active;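 further: 0% = enzyme with vehicle and 100% = vehicle without enzyme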
VIM-2 FRET ctr = VIM-2 inhibitors in FRET format, confirmation, artefact control for selective VIM-2 inhibitor project, biochemical, epi-absorbance artifact exclusion. shares compounds with VIM-2 inhibitor. purified VIM-2, CCF2 FRET substrate hydrolysis. inhibition, % at 5.6 µM. 1,300 compounds, 23% hits. AID 1857, 2009;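 active means inhibition above the mean of all tested compounds plus 3 SD, cut at about 19% in these data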;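 further: 0% = VIM-2 plus DMSO and 100% = no enzyme wells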
TEM-1 counter = TEM-1 serine beta-lactamase inhibitors, counter-screen for VIM-2 inhibitor project, biochemical, epi-absorbance, HTS; Purified TEM-1, nitrocefin hydrolysis, epi-absorbance fluorescence; 1,300 compounds, 3% hits; inhibition, % at 5.6 µM; shares compounds with VIM-2 inhibitor;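 active means inhibition above that campaign's mean inhibition plus 3 SD, cut at about 0.46% in these data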;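 further: 0% = TEM-1 with DMSO and 100% = TEM-1 with 100 µM potassium clavulanate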
VIM-2 inh conf = VIM-2 metallo-beta-lactamase inhibitors, confirmation, biochemical, epi-absorbance, hits shared with IMP-1 screen; shares compounds with VIM-2 inhibitor; 1,300 compounds, 96% hits; purified VIM-2, nitrocefin hydrolysis; inhibition, % at 5.6 µM;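 active means inhibition of the VIM-2 beta-lactamase enzyme above about 11% from the earlier first-round screen, limit read from the data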;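 further: 0% = VIM-2 with DMSO and 100% = buffer wells without enzyme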
* hit, by the source's call; i = inactive; ? = inconclusive; · = not tested or not shown; + = active, no number. Unless noted, how the calls were made is not given here.

SMILES	VIM-2 inhibitor	PABP1 MLLE inh	PABP FP inh	eIF4H inh	IMP-1 inh-1	others
CCCOc1ccccc1C1SCC(=O)Nc2c1c(=O)[nH]n2C(C)CCC (centres undefined)	8.7*	6	i	1	-2
CCN(CC)C(=O)c1ccc(NC(=O)COc2ccc(-c3nn(C)c(=O)c4ccccc34)cc2)cc1	9.0*	6	i	-1	-2
O=C(O)CCn1cc(C=C2C(=O)NC(=S)NC2=O)c(-c2ccccc2)n1	-3	42*	i	4	-2
C=CCN1C(=O)/C(=C/c2cccs2)C(=O)NC1=S	-1	35	+	67	-3
CN1CCc2nc3ccc(F)cc3c(C(N)=O)c2C1	-4	-11	i	-2	-1
Cc1c(C)c2ccc(OCC(=O)N3CCN(Cc4ccccc4)CC3)cc2oc1=O	·	13	·	·	·
O=P1(c2ccccc2)Nc2ccccc2N1c1ccccc1 (centres undefined)	·	-8	·	·	·
CN(C)c1ccc(/C=C2/C(=O)NC(=O)N(Cc3ccco3)C2=O)cc1	-1	-52	i	?	0
Cc1cc(=O)oc2c(C)c(OCC(=O)N3CCN(Cc4ccccc4)CC3)ccc12	45*	-8	i	4	-4	IMP-1 inh-2=-3;VIM-2 FRET ctr=-1;TEM-1 counter=-8;VIM-2 inh conf=60*
O=[As](O)(O)c1ccc(N=Nc2ccc(O)cc2)cc1	-5	9	i	-1	5.1*
Cc1cc(/C=C2\C(=O)NC(=O)N(c3ccc(Cl)cc3)C2=O)c(C)n1-c1cccc(C(=O)O)c1	0	-11	+	?	-1
N#Cc1c(N2CCNCC2)nc(-c2ccco2)c2c1CCCC2	8.9*	8	i	1	-3
CCCCc1nc(N2CCNCC2)c(C#N)c2c1CSC(C)(C)C2	-4	0	i	-9	-6
CCCCn1c(O)c(/C=C2/C=CC=N2)c(=O)[nH]c1=O	0	-7	i	-6	-1
CC[n+]1c(-c2ccccc2)c2cc(N)ccc2c2ccc(N)cc21	·	79*	·	·	·
CN1CCN(c2nc3ccccc3o2)CC1	0	-24	i	0	0
CCN(CC)C(=O)c1ccc(NC(=O)c2cn(-c3ccccc3)nc2-c2ccc(OC)cc2)cc1	-3	0	i	-6	-4
Cn1ccnc1P(=S)(c1nccn1C)N1CCOCC1	0	37*	i	-11	-2
O=C(Nc1ccccc1)OC1CN=C(N[N+](=O)[O-])NC1 (centres undefined)	2	10	i	-11	-2
CCN(CC)CC(=O)Nc1ccc(Cl)cc1C(=O)c1ccccc1	0	0	·	·	1
C=CCn1c(O)c(/C=C2/C=CC=N2)c(=O)[nH]c1=O	-1	-8	+	88*	1
CC1C(=O)OC2CCN3CC4OC4(COC(=O)C(C)(O)C1(C)O)C23 (centres undefined)	·	-6	·	·	·
O=C1NC(=S)N(Cc2ccco2)C(=O)/C1=C\c1cccs1	2	·	i	74	5.1*
CCOC(=O)c1c(C)n(C(C)C)c2ccc(OC(=O)c3ccc(N4C(=O)CCC4=O)cc3)cc12	0	6	i	-14	0
CCCC(C)n1[nH]c(=O)c2c1NC(=O)CSC2c1ccc(OC)cc1 (centres undefined)	-1	10	i	0	-3
